{
  "source": "ChEMBL document CHEMBL3861960",
  "about": "“Leoligin, the Major Lignan from Edelweiss (Leontopodium nivale subsp. alpinum), Promotes Cholesterol Efflux from THP-1 Macrophages” (J Nat Prod, 2016)",
  "key": {"THP-1 [1]": {"system": "THP-1", "test": "Effect on PAIP2 protein expression in human THP1 cells at 10 uM after 24 hrs by proteome analysis relative to control", "format": "functional", "how_it_was_run": "(§1)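 PMA-differentiated THP-1 macrophages given 10 μM compound or DMSO for 24 h, then lysed in TRIzol. Proteins reduced with DTT, alkylated with iodoacetamide, digested with trypsin (1:50 w/w) for 16 h at 30 °C. Biological replicates pooled, analysed by LC-MS/MS on an Orbitrap Velos Pro with a 4 h gradient, FDR ≤0.05. Only unique peptides used; log2 peptide ratios averaged per protein and tested by one-sample t test versus vehicle.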"}, "THP-1 [2]": {"system": "THP-1", "test": "Effect on CELSR3 protein expression in human THP1 cells at 10 uM after 24 hrs by proteome analysis relative to control", "format": "functional", "how_it_was_run": "as §1"}, "THP-1 [3]": {"system": "THP-1", "test": "Effect on DNAH9 protein expression in human THP1 cells at 10 uM after 24 hrs by proteome analysis relative to control", "format": "functional", "how_it_was_run": "as §1"}, "THP-1 [4]": {"system": "THP-1", "test": "Effect on SMO protein expression in human THP1 cells at 10 uM after 24 hrs by proteome analysis relative to control", "format": "functional", "how_it_was_run": "as §1"}, "THP-1 [5]": {"system": "THP-1", "test": "Effect on NCSTN protein expression in human THP1 cells at 10 uM after 24 hrs by proteome analysis relative to control", "format": "functional", "how_it_was_run": "as §1"}, "THP-1 [6]": {"system": "THP-1", "test": "Effect on OR1M1 protein expression in human THP1 cells at 10 uM after 24 hrs by proteome analysis relative to control", "format": "functional", "how_it_was_run": "as §1"}, "THP-1 [7]": {"system": "THP-1", "test": "Effect on HIST2H2AC protein expression in human THP1 cells at 10 uM after 24 hrs by proteome analysis relative to control", "format": "functional", "how_it_was_run": "as §1"}, "THP-1 [8]": {"system": "THP-1", "test": "Effect on EVI2B protein expression in human THP1 cells at 10 uM after 24 hrs by proteome analysis relative to control", "format": "functional", "how_it_was_run": "as §1"}, "THP-1 [9]": {"system": "THP-1", "test": "Effect on CD44 protein expression in human THP1 cells at 10 uM after 24 hrs by proteome analysis relative to control", "format": "functional", "how_it_was_run": "as §1"}, "THP-1 [10]": {"system": "THP-1", "test": "Effect on TOMM20 protein expression in human THP1 cells at 10 uM after 24 hrs by proteome analysis relative to control", "format": "functional", "how_it_was_run": "as §1"}, "THP-1 [11]": {"system": "THP-1", "test": "Effect on PLAUR protein expression in human THP1 cells at 10 uM after 24 hrs by proteome analysis relative to control", "format": "functional", "how_it_was_run": "as §1"}, "[12]": {"test": "Upregulation of ABCA1 mRNA expression in human THP1 cells at 10 uM after 24 hrs by qPCR method relative to control", "format": "functional, cell-based", "settings": "THP-1", "how_it_was_run": "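THP-1 macrophages treated for 24 h with 10 μM compound, 10 μM pioglitazone or DMSO. Total RNA extracted and converted to cDNA; ABCA1 or ABCG1 measured by SYBR Green qPCR and expressed relative to 18S. Mean ± SD of four independent experiments; one-way ANOVA with Bonferroni test against DMSO.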"}, "THP-1 [13]": {"system": "THP-1", "test": "Effect on MCM8 protein expression in human THP1 cells at 10 uM after 24 hrs by proteome analysis relative to control", "format": "functional", "how_it_was_run": "as §1"}, "THP-1 [14]": {"system": "THP-1", "test": "Effect on SHMT1 protein expression in human THP1 cells at 10 uM after 24 hrs by proteome analysis relative to control", "format": "functional", "how_it_was_run": "as §1"}, "THP-1 [15]": {"system": "THP-1", "test": "Effect on MYL12B protein expression in human THP1 cells at 10 uM after 24 hrs by proteome analysis relative to control", "format": "functional", "how_it_was_run": "as §1"}, "[16]": {"test": "Upregulation of ABCA1 protein expression in human THP1 cells at 10 uM after 24 hrs by Western blot method", "format": "functional, cell-based", "settings": "THP-1", "how_it_was_run": "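THP-1 macrophages treated for 24 h with 10 μM compound, 10 μM pioglitazone or DMSO, then lysed in NP40 buffer (150 mM NaCl, 50 mM HEPES pH 7.4, 1% NP40) with protease and phosphatase inhibitors. 20 μg protein separated by SDS-PAGE and immunoblotted for ABCA1 with β-actin, ECL detection. Densitometry from four independent experiments.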"}, "THP-1 [17]": {"system": "THP-1", "test": "Effect on TUBA1A protein expression in human THP1 cells at 10 uM after 24 hrs by proteome analysis relative to control", "format": "functional", "how_it_was_run": "as §1"}, "THP-1 [18]": {"system": "THP-1", "test": "Effect on CDK12 protein expression in human THP1 cells at 10 uM after 24 hrs by proteome analysis relative to control", "format": "functional", "how_it_was_run": "as §1"}, "THP-1 [19]": {"system": "THP-1", "test": "Effect on MCM9 protein expression in human THP1 cells at 10 uM after 24 hrs by proteome analysis relative to control", "format": "functional", "how_it_was_run": "as §1"}, "THP-1 [20]": {"system": "THP-1", "test": "Effect on ART4 protein expression in human THP1 cells at 10 uM after 24 hrs by proteome analysis relative to control", "format": "functional", "how_it_was_run": "as §1"}, "THP-1 [21]": {"system": "THP-1", "test": "Effect on P4HTM protein expression in human THP1 cells at 10 uM after 24 hrs by proteome analysis relative to control", "format": "functional", "how_it_was_run": "as §1"}, "THP-1 [22]": {"system": "THP-1", "test": "Effect on COMMD1 protein expression in human THP1 cells at 10 uM after 24 hrs by proteome analysis relative to control", "format": "functional", "how_it_was_run": "as §1"}, "THP-1 [23]": {"system": "THP-1", "test": "Suppression of ABCA1 mRNA degradation in human THP1 cells at 10 uM in presence of de novo gene transcription inhibitor actinomycin D at 2 hrs by qPCR method", "format": "functional, cell-based", "how_it_was_run": "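Differentiated THP-1 macrophages treated with 10 μM compound or DMSO for 24 h, then given 5 μg/mL actinomycin D and lysed at set time points. Total RNA extracted and reverse-transcribed; ABCA1 mRNA measured by SYBR Green qPCR normalised to 18S. Four independent experiments.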"}, "THP-1 [24]": {"system": "THP-1", "test": "Effect on MAGEBS protein expression in human THP1 cells at 10 uM after 24 hrs by proteome analysis relative to control", "format": "functional", "how_it_was_run": "as §1"}, "THP-1 [25]": {"system": "THP-1", "test": "Effect on DNHD1 protein expression in human THP1 cells at 10 uM after 24 hrs by proteome analysis relative to control", "format": "functional", "how_it_was_run": "as §1"}, "THP-1 [26]": {"system": "THP-1", "test": "Effect on TARBP1 protein expression in human THP1 cells at 10 uM after 24 hrs by proteome analysis relative to control", "format": "functional", "how_it_was_run": "as §1"}},
  "note": "Active and inactive are the calls of the source. No cut-off for these calls is given here.",
  "data": [
    {"smiles": "C/C=C(/C)C(=O)OC[C@H]1[C@@H](Cc2ccc(OC)c(OC)c2)CO[C@@H]1c1ccc(OC)c(OC)c1", "values": [
      {"measurement": "fold change (FC)", "setting": "THP-1 [1]", "result": 1.7},
      {"measurement": "fold change (FC)", "setting": "THP-1 [2]", "result": 1.6},
      {"measurement": "fold change (FC)", "setting": "THP-1 [3]", "result": 0.4},
      {"measurement": "fold change (FC)", "setting": "THP-1 [4]", "result": 2.1},
      {"measurement": "fold change (FC)", "setting": "THP-1 [5]", "result": 1.7},
      {"measurement": "fold change (FC)", "setting": "THP-1 [6]", "result": 2},
      {"measurement": "fold change (FC)", "setting": "THP-1 [7]", "result": 0.6},
      {"measurement": "fold change (FC)", "setting": "THP-1 [8]", "result": 2.3},
      {"measurement": "fold change (FC)", "setting": "THP-1 [9]", "result": 1.8},
      {"measurement": "fold change (FC)", "setting": "THP-1 [10]", "result": 1.6},
      {"measurement": "fold change (FC)", "setting": "THP-1 [11]", "result": 1.5},
      {"measurement": "fold change (FC)", "setting": "[12]", "result": 2.4},
      {"measurement": "fold change (FC)", "setting": "THP-1 [13]", "result": 0.5},
      {"measurement": "fold change (FC)", "setting": "THP-1 [14]", "result": 1.8},
      {"measurement": "fold change (FC)", "setting": "THP-1 [15]", "result": 2},
      {"measurement": "Activity", "setting": "[16]", "result": "Active"},
      {"measurement": "fold change (FC)", "setting": "THP-1 [17]", "result": 1.5},
      {"measurement": "fold change (FC)", "setting": "THP-1 [18]", "result": 1.5},
      {"measurement": "fold change (FC)", "setting": "THP-1 [19]", "result": 1.9},
      {"measurement": "fold change (FC)", "setting": "THP-1 [20]", "result": 1.6},
      {"measurement": "fold change (FC)", "setting": "THP-1 [21]", "result": 0.6},
      {"measurement": "fold change (FC)", "setting": "THP-1 [22]", "result": 1.5},
      {"measurement": "Activity", "setting": "THP-1 [23]", "result": "Active"},
      {"measurement": "fold change (FC)", "setting": "THP-1 [24]", "result": 0.4},
      {"measurement": "fold change (FC)", "setting": "THP-1 [25]", "result": 0.6},
      {"measurement": "fold change (FC)", "setting": "THP-1 [26]", "result": 0.6}
    ]}
  ]
}
